Data set [1] addresses Neuraminidase (Influenza A virus (A/Puerto Rico/8/1934(H1N1))) (UniProt P03468). Put plainly: Irreversible inhibition of influenza A virus (A/WSN/1933(H1N1)) neuraminidase using MUNANA as fluorogenic substrate preincubated up to 48 hrs followed by substrate addition and measured after 15 mins by fluorometric assay.
For the next data set, the system named is Influenza A virus. The data set is described as follows: Antiviral activity against Influenza A virus (A/WSN/1933(H1N1)) infected in MDCK cells assessed as reduction in virus-induced cytopathic effect after 48 hrs by CellTiter 96 aqueous non-radioactive cell proliferation assay. Type of data set: functional, organism-based. Put shortly: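 MDCK cells (DMEM with 10% FBS, 37 °C, 5% CO2) were seeded at 1 × 10^5 cells/mL and infected with 100 TCID50 of A/WSN/33 premixed with inhibitor at varied concentrations. Incubation was 48 h at 37 °C, 5.0% CO2. Viability was read with CellTiter 96 AQueous reagent (15 min, A490). EC50 was fitted from % CPE vs concentration, as mean ± SD of three experiments.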
Background: Cytopathic effects are the visible damage that an infection or toxin causes in cultured cells.

The nature of data set [2]: Cytotoxicity against MDCK cells assessed as reduction in cell viability after 48 hrs by CellTiter 96 aqueous non-radioactive cell proliferation assay. The note with it: dog. The data set is classed as cell-based, Canis lupus familiaris. Put shortly:
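Uninfected MDCK cells at 1 × 10^5 cells/mL were exposed to inhibitor at varied concentrations for 48 h at 37 °C, 5.0% CO2. Viability was read with CellTiter 96 AQueous reagent (15 min, absorbance at 490 nm). CC50 was derived by curve fitting as for EC50.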

Active and inactive are the calls of the source. The calls are words filed in the database; no cut-off is given here. A value given as a limit tells only on which side of the number the result lay.

The term EC50 denotes the concentration that produces a half-maximal response. Broadly, the CC50 is the concentration giving 50% cytotoxicity.

Sequence of Neuraminidase (Influenza A virus (A/Puerto Rico/8/1934(H1N1))) (P03468 whole entry): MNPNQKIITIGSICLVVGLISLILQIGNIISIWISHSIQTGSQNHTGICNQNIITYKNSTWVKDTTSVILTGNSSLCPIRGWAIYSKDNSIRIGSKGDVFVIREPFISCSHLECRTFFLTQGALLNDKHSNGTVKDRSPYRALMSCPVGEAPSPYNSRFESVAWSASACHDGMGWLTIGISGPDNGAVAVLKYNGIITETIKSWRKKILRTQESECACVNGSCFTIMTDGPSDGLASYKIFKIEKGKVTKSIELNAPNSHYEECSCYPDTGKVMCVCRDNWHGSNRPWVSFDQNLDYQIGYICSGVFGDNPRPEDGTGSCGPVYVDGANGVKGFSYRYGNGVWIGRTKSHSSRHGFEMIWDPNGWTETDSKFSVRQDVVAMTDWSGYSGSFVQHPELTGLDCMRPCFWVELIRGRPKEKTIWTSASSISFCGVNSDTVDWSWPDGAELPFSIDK

With `CCC(CC)O[C@@H]1C=C(B(O)O)C[C@H](NC(=N)N)[C@H]1NC(C)=O`, the inhibition result in data set [1] was “inactive”. Further, the EC50 with Influenza A virus stood at 0.58 µM.

Regarding `CCC(CC)O[C@@H]1C=C([S+]([O-])O)C[C@H](NC(=N)N)[C@H]1NC(C)=O` (stereo not given in full), the CC50 at 48 h in data set [2] was more than 100 µM. Besides, in the data set on Influenza A virus, the EC50 was determined as 0.0078 µM.

For `CCC(CC)O[C@@H]1C=C([S+]([O-])O)C[C@H](N)[C@H]1NC(C)=O` (stereo not given in full), in data set [2], the CC50 at 48 h was more than 100 µM. The EC50 with Influenza A virus came out at 0.048 µM.

For the compound `CCCCOS(=O)(=O)C1=C[C@@H](OC(CC)CC)[C@H](NC(C)=O)[C@@H](N)C1`, in the data set on Influenza A virus, the 50% effective concentration (EC50) came out at 0.19 µM.

On to `CCC(CC)O[C@@H]1C=C(C(=O)O)C[C@H](N)[C@H]1NC(C)=O` [OSELTAMIVIR CARBOXYLATE], for which, in the data set on Influenza A virus, the EC50 came out at 0.028 µM.

In the case of `CCC(CC)O[C@@H]1C=C(C(=O)O)C[C@H](NC(=N)N)[C@H]1NC(C)=O`, in the data set on Influenza A virus, the EC50 came to 0.014 µM.

As for `CCC(CC)O[C@@H]1C=C(S(=O)(=O)O)C[C@H](NC(=N)N)[C@H]1NC(C)=O`, in data set [2], the CC50 at 48 h was more than 100 µM. Also, in the data set with Influenza A virus, the EC50 came to 0.0022 µM.

In the case of `CCC(CC)O[C@@H]1C=C(S(=O)(=O)OCCCc2ccccc2)C[C@H](N)[C@H]1NC(C)=O`, the EC50 with Influenza A virus is 0.28 µM.

Consider `CCC(CC)O[C@@H]1C=C(B(O)O)C[C@H](N)[C@H]1NC(C)=O`, for which the inhibition result in data set [1] is “inactive”. Further, the EC50 with Influenza A virus was determined as 1.7 µM.

In the case of `CCC(CC)O[C@@H]1C=C(S(=O)(=O)CCc2ccncc2)C[C@H](NC(=N)N)[C@H]1NC(C)=O`, the CC50 at 48 h in data set [2] is more than 100 µM. Further, the EC50 with Influenza A virus came out at 0.1 µM.

As to `CCC(CC)O[C@@H]1C=C(S(C)(=O)=O)C[C@H](N)[C@H]1NC(C)=O`, the EC50 in the data set with Influenza A virus amounted to 1.2 µM.

For `CCC(CC)O[C@@H]1C=C(S(C)(=O)=O)C[C@H](NC(=N)N)[C@H]1NC(C)=O`, the CC50 at 48 h in data set [2] was more than 100 µM. The EC50 with Influenza A virus stood at 0.046 µM.

For `CCC(CC)O[C@@H]1C=C(S(=O)(=O)OCCCc2ccccc2)C[C@H](NC(=N)N)[C@H]1NC(C)=O`, in data set [2], the cytotoxic concentration (CC50) at 48 h was more than 100 µM. Besides, the EC50 with Influenza A virus was 0.024 µM.

As for `CCC(CC)O[C@@H]1C=C([B-](F)(F)F)C[C@H](N)[C@H]1NC(C)=O`, the inhibition result in data set [1] was “inactive”. For the same compound, in the data set with Influenza A virus, the EC50 amounted to 0.86 µM.

As for `CCC(CC)O[C@@H]1C=C(S(=O)(=O)O)C[C@H](N)[C@H]1NC(C)=O`, the CC50 at 48 h in data set [2] was more than 100 µM. In addition, in the data set on Influenza A virus, the concentration giving a half-maximal response (EC50) amounted to 0.014 µM.

Turning to `CCC(CC)O[C@@H]1C=C([B-](F)(F)F)C[C@H](NC(=N)N)[C@H]1NC(C)=O`, the inhibition entry in data set [1] is “inactive”. In addition, the EC50 in the data set on Influenza A virus amounted to 0.27 µM.

Turning to `CCC(CC)O[C@@H]1C=C(S(=O)(=O)CCc2ccncc2)C[C@H](N)[C@H]1NC(C)=O`, the EC50 in the data set on Influenza A virus was found to be 1.5 µM.

Turning to `CCCCOS(=O)(=O)C1=C[C@@H](OC(CC)CC)[C@H](NC(C)=O)[C@@H](NC(=N)N)C1`, in data set [2], the CC50 at 48 h is more than 100 µM. Besides, the EC50 in the data set with Influenza A virus worked out at 0.031 µM.

The record behind these values is ChEMBL document CHEMBL4411292, “Boronate, trifluoroborate, sulfone, sulfinate and sulfonate congeners of oseltamivir carboxylic acid: Synthesis and anti-influenza activity” (Eur J Med Chem, 2019).
